From PMC10962275 (Pharmacological research, 2024)
Values after ≈ are worked out from the molar mass of the structure shown. Read-outs that look alike come from different tables or passages of the source.

Legend:
APE1 = APE1 (Homo sapiens, UniProt P27695); experiment: Kinetic fluorescence based APE1 endonuclease; format: biochemical
Outline: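 Recombinant APE1 at 0.07–0.1 nM, tuned before each run for a linear signal, cleaves a double-stranded oligo with a 6-FAM-labelled strand carrying a tetrahydrofuran AP-site mimic and a DABCYL-quenched complement. Read 495/530 over a 5 min kinetic read at 37 °C. A known repair inhibitor serves as reference, also at 20 μM.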

Pa03C cells [1] = experiment: 3D co-culture spheroid assay, tumor cells; format: cell-based; conditions: Homo sapiens; for EC50: read-out: 3D tumor(Pa03C) EC50 (mM); for IC50: read-out: cell killing effect in the 3D spheroid assay
CAF19 cells = experiment: 3D co-culture spheroid assay, CAFs; format: cell-based; conditions: Homo sapiens, Pa03C, read-out: 3D CAF19 EC50 (mM)
Outline: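 Pa03C (TdTomato-labelled) and CAF19 (EGFP-labelled) plated together at 1:4 in ultra-low-attachment plates to form spheroids. Treated on days 4, 8 and 12 with rising test compound levels in medium containing 5% serum and 3% growth-factor-reduced Matrigel. Fluorescence intensity read by high-content imaging on days 4, 8, 12 and 14. Mean ± SE, n > 3.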

[2] = Plasma stability, human plasma; format: in vitro ADME
Outline: (§1)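 Human or mouse plasma pre-warmed to 37 °C and added to dried test compound (1 μM) held on a 37 °C heat block. Stopped with cold acetonitrile at 0, 5, 10, 20, 40 and 60 min. Processed samples reconstituted in acetonitrile and analysed by HPLC.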

[3] = Plasma stability, mouse plasma; format: in vitro ADME
Outline: as §1

Thermodynamic solubility = format: physicochemical; conditions: thermodynamic from solid; for solubility thermodynamic at 24 h: 37 °C; for solubility thermodynamic: phosphate buffer, pH 6.8, aqueous buffer
HIF1α [4] = experiment: HIF1α-driven luciferase reporter assay, NF90-8 cells, 1% hypoxia; format: cell-based; conditions: Homo sapiens, 24 h, read-out: HIF1α Luciferase 24 hr EC50±SE (μM)
Outline: (§2)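 Pa03C and NF90–8 cells carrying a HIF1α-driven GFP-luciferase reporter, checked for induction by hypoxia. Seeded, then treated 24 h later with increasing test compound doses in 5% FBS medium for 24 h under 1% hypoxia. Luciferase measured by One-Glo, with parallel alamarBlue viability. Mean ± SEM, n > 2 biological repeats.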

NFκB [5] = experiment: NFκB-driven luciferase reporter assay, Pa03C cells; format: cell-based; conditions: Homo sapiens, 24 h, read-out: NFκB Luciferase 24 hr EC50 ± SE (μM)
Outline: (§3)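 Pa03C and NF90–8 cells carrying an NFκB-driven GFP-luciferase reporter, checked for induction by TNF-α. Seeded, then treated 24 h later with increasing test compound doses in 5% FBS medium for 24 h. Luciferase measured by One-Glo, with parallel alamarBlue viability. Mean ± SEM, n > 2 biological repeats.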

NFκB [6] = experiment: NFκB-driven luciferase reporter assay, NF90-8 cells; format: cell-based; conditions: Homo sapiens, 24 h, read-out: NFκB Luciferase 24 hr EC50±SE (μM)
Outline: as §3

[7] = Phase 1 metabolic stability, mouse liver S9; format: in vitro ADME; conditions: liver S9, pH 7.4
Outline: (§4)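 Test compound (1 μM) dried under nitrogen, then mixed with human or mouse liver S9 or microsomes (20 mg/mL stock) in phosphate buffer pH 7.4 with 5 mM MgCl2. Reaction started with NADPH (4 mM stock), shaken at 400 rpm. Sampled at 0, 5, 10, 20, 40 and 60 min and quenched with ice-cold acetonitrile; analysed by HPLC.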

Ref-1 (39–318/C138A) [8] = target: T1, Ref-1 (39–318/C138A) (Homo sapiens, UniProt P27695, C138A); experiment: WaterLOGSY NMR; format: binding; conditions: 20 μM Ref-1, 200 μM compound
Outline: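 WaterLOGSY spectra acquired with 1.5 s mixing time, 128 scans, 10 ppm sweep width, 1.58 s acquisition time and 5 s relaxation delay. Data multiplied by an exponential function with 1 Hz line broadening before Fourier transformation.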

[9] = Chemical stability in enabling vehicle PKT; format: physicochemical
In vivo PK in mouse = conditions: plasma; for clearance: iv; for AUC(0-inf) / Cmax / half-life: po, 25 mg/kg
[10] = Phase 1 metabolic stability, human liver microsomes; format: in vitro ADME; conditions: pH 7.4
Outline: as §4

[11] = CaCO2 bidirectional permeability; format: in vitro ADME; conditions: human, Caco-2
[12] = Phase 1 metabolic stability, human liver S9; format: in vitro ADME; conditions: liver S9, pH 7.4
Outline: as §4

HIF1α [13] = experiment: HIF1α-driven luciferase reporter assay, Pa03C cells, 1% hypoxia; format: cell-based; conditions: Homo sapiens, 24 h, read-out: HIF1α Luciferase 24 hr EC50 ± SE (μM)
Outline: as §2

[14] = Phase 1 metabolic stability, mouse liver microsomes; format: in vitro ADME; conditions: pH 7.4
Outline: as §4

NFκB and HIF1α = experiment: Ref-1-regulated transcription factor driven luciferase activity; format: cell-based, human; conditions: Pa03C and NF90–8 cells, 24 h
Ref-1 = Ref-1 (Homo sapiens, UniProt P27695); experiment: Redox EMSA; format: biochemical
NFκB [15] = experiment: NFκB luciferase reporter assay; format: cell-based, human; conditions: for IC50: Homo sapiens, Pa03C, read-out: NFκB (IC50 mM)
Outline: as §3

[16] = Phase 2 metabolic stability, mouse liver S9; format: in vitro ADME
Outline: (§5)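 Test compound (1 μM) dried under nitrogen, then incubated with human or mouse liver S9 in UGT reaction mix, shaken at 400 rpm. Stopped with ice-cold acetonitrile at 0, 5, 10, 20, 40 and 60 min. Temazepam internal standard added, then centrifuged; supernatant dried and reconstituted in acetonitrile for HPLC.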

NF90–8 cells = experiment: Mitochondrial plate-based assay; format: cell-based, human; conditions: APX2051 at 10 μM, APX3330 at 50 μM
Outline: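 Biolog S-1 Mitoplates activated with Assay Mix for at least 60 min at 37 °C. NF90–8 cells treated 24 h, then collected, counted, resuspended in kit buffer and plated at 5 × 10^4 cells/well. Read kinetically at 590 nm every 5 min for 4 h at 37 °C. Mean ± SEM, n = 2; 2-way ANOVA.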

Ref-1 (39–318/C138A) [17] = target: T1, Ref-1 (39–318/C138A); conditions: ref [25]; cited from earlier work
progressing solid tumors = conditions: phase I clinical trial, ref [34]–[36]; cited from earlier work
[18] = preclinical models; cited from earlier work
[19] = Phase 2 metabolic stability, human liver S9; format: in vitro ADME
Outline: as §5

NF90–8 and Pa03C cells = experiment: Cell viability; format: cell-based, human; conditions: alamar blue, 24 h
Pa03C cells [20] = experiment: NADP/NADPH assay; format: cell-based, human; conditions: 6 h
[21] = FaSSGF, fassgf or other biorelevant

T1 sequence (P27695 39-318 C138A): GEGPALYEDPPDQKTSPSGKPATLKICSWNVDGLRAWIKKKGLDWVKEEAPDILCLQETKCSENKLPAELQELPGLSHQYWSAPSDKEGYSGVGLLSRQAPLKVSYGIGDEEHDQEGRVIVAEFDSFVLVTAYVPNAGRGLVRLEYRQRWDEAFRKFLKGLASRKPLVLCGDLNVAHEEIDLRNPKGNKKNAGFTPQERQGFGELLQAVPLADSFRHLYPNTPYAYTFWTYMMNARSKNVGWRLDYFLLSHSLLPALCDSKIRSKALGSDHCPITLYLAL
APE1, sequence (P27695 whole entry): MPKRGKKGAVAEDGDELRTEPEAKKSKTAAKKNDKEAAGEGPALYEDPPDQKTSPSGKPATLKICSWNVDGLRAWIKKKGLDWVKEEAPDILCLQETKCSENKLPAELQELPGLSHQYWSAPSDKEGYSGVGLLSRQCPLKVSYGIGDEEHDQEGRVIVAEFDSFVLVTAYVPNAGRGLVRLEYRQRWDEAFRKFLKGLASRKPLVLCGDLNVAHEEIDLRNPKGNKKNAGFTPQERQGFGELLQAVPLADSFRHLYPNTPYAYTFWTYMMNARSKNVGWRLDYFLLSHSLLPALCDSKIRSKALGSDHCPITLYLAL
Ref-1, sequence (P27695 whole entry): as above

SMILES | EC50 (Pa03C cells [1]) [mM] | IC50 (Pa03C cells [1]) [µM] | EC50 (CAF19 cells) [mM] | half-life at 1 µM [2] [h] | half-life at 1 µM [3] [h] | solubility thermodynamic at 24 h (Thermodynamic solubility; [21]) [µg/mL] | solubility thermodynamic at 24 h (Thermodynamic solubility; FaSSIF) [µg/mL] | solubility thermodynamic at 24 h (Thermodynamic solubility; FeSSIF) [µg/mL] | solubility thermodynamic (Thermodynamic solubility) [µg/mL] | EC50 (HIF1α [4]) [µM] | CLint scaled at 1 µM [7] [mL/min/kg] | clearance (In vivo PK in mouse) [mL/min] | AUC(0-inf) (In vivo PK in mouse) [ng·h/mL] | Cmax (In vivo PK in mouse) [ng/mL] | half-life (In vivo PK in mouse) [h] | CLint scaled at 1 µM [10] [mL/min/kg] | Papp A→B [11] [×10⁻⁶ cm/s] | CLint scaled at 1 µM [12] [mL/min/kg] | CLint scaled at 1 µM [14] [mL/min/kg] | DNA Repair (APE1) | further results
CC(=O)Nc1sc2c(c1-c1nc3ccccc3s1)CCN(C(C)C)C2 [ARi3, reference compound] | – | – | – | – | – | – | – | – | – | – | – | – | – | – | – | – | – | – | – | – | decrease of Ref-1 endonuclease activity (APE1; 20 μM, positive control): 63%
CCC/C(=C\C1=C(OC)C(=O)c2ccccc2C1=O)C(=O)N(CC)CC [APX2009, (E)‐N,N‐diethyl‐2‐[(3‐methoxy‐1,4‐dioxo‐1,4‐dihydronaphthalen‐2-yl)methylidene]pentanamide] | 0.0046 | 4.3 | 0.0078 | 2.72 | 0.567 | 95 (≈ 267 µM) | 198 (≈ 557 µM) | 558 (≈ 1570 µM) | 94 (≈ 264 µM) | 14.3 ± 0.25 | 7.9 | 0.683 | 113 | 27 | 1.8 | 4.3 | 33.7 | 2.9 | 19.3 | Neg. | EC50 (NFκB [5]): 18.8 ± 1.35 µM; EC50 (NFκB [6]): 5.1 ± 0.3 µM; peaks in waterLOGSY difference spectra (Ref-1 (39–318/C138A) [8]): consistent with interactions with Ref-1; chemical stability in PKT vehicle, stressed ([9]; 60 °C for 4 h): formation of significant amount of the hydroquinone (HQ) of APX2053; chemical stability in PKT vehicle ([9]; room temperature after four days): acceptable stability; efflux ratio [11]: 0.75; EC50 (HIF1α [13]): 14.5 ± 1.06 µM; reduction in both NFκB and HIF1α activity: fold lower doses compared to APX3330 (NFκB and HIF1α): 2 – 11 fold; IC50 (Ref-1): < 1 µM; IC50 (NFκB [15]): 0.0051 mM
CCCCCCCCC/C(=C\C1=C(C)C(=O)C(OC)=C(OC)C1=O)C(=O)O [APX3330, reference compound] | > 0.02 | – | > 0.02 | 8.48 | 1.57 | 1 (≈ 2.64 µM) | 671 (≈ 1770 µM) | 448 (≈ 1180 µM) | 496 (≈ 1310 µM) | 55.1 ± 0.44 | 14.2 | 0.00833 | 77900 | 8820 | 3.8 | 31.8 | 5.2 | 4.4 | 67.4 | Neg. | CLint scaled at 1 µM [16]: 21.6 mL/min/kg; inhibition of mitochondrial function (NF90–8 cells): minimal effects; EC50 (NFκB [5]): 54.5 ± 1.97 µM; EC50 (NFκB [6]): 33.7 ± 2.81 µM; peaks in waterLOGSY difference spectra (Ref-1 (39–318/C138A) [17]): consistent with interactions with Ref-1; response rate (progressing solid tumors): 32%; EC50 (HIF1α [13]): 60.2 ± 4.13 µM; potency in cell-based proliferation assays [18]: 50 to 75 µM; CLint scaled at 1 µM [19]: 5.6 mL/min/kg; IC50 (NFκB [15]): 0.0393 mM
CCC/C(=C\C1=C(O)C(=O)c2ccccc2C1=O)C(=O)N(CC)CC [APX2053, (E)-N,N-diethyl-2-((3-hydroxy-1,4-dioxo-1,4-dihydronaphthalen-2-yl)methylene)pentanamide] | 0.0161 | 16 | 0.0143 | 0.417 | 2.2 | 760 (≈ 2230 µM) | 1010 (≈ 2960 µM) | 1200 (≈ 3510 µM) | – | – | 34.6 | 0.0217 | 25400 | 5700 | 2.1 | 2.3 | 39.7 | 1.9 | 19 | Slight. Inhib. | peaks in waterLOGSY difference spectra (Ref-1 (39–318/C138A) [8]): consistent with interactions with Ref-1; efflux ratio [11]: 1; NFκB activity (NFκB [15]; NF90–8 and Pa03C, any of the doses tested): do not decrease; blocking Ref-1 activated TF activity (for NFκB) (NFκB [15]; tested up to 40 μM): ineffective; cell viability of reporter cells (NF90–8 and Pa03C cells): do not decrease the NFκB activity or affect cell viability; NADPH levels (ratio of NADPH/NADPt) (Pa03C cells [20]): does not show reduced NADPH levels
